Screening results (PubChem)
Sampled rows, rich in hits. Any-hit rate of the full collection: about 2.9%.
PfM18AAP inh-1 – PfM18AAP inhibitors, malaria aminopeptidase, primary screen, biochemical, QFRET, recombinant enzyme | H-Glu-NHMec fluorogenic cleavage | hit rate 1.2% among 290,000 | AID 1822, 2009 | inhibition, % at 7.35 µM | M18 aspartyl aminopeptidase (Plasmodium falciparum 3D7);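 active = inhibition above the campaign mean inhibition over all tested compounds plus 3 SD, cut at about 28% in these data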;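 also: 0% = plate median of test compound wells and 100% = 2 mM ZnCl2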
Runt-SMMHC FRET – inhibitors of RUNX1 Runt–CBFb-SMMHC binding, primary screen, biochemical, FRET, Cerulean-Runt, Venus-CBFb-SMMHC, uHTS; Cerulean-Runt/Venus-CBFb-SMMHC FRET ratio 530/480, 1 h; inhibition, % at 20 µM; hit rate 0.74% among 220,000; AID 1434, 2008;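 active = mean inhibition across duplicate retests at 20 µM reaching about 50%, limit read from the data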;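 also: 0% = DMSO wells and 100% = wells with excess untagged CBFb-SMMHC; inhibitors lower the FRET ratio by blocking Runt binding to CBFb-SMMHC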
Runt-CBFb FRET – inhibitors of RUNX1 Runt–CBFb binding, primary screen, biochemical, FRET, Cerulean-Runt, Venus-CBFb, uHTS; Cerulean-Runt/Venus-CBFb FRET ratio 530/480, 1 h; inhibition, % at 20 µM; hit rate 0.46% among 220,000; AID 1496, 2009;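 active = inhibition over about 50% at 20 µM in the single-dose screen, limit read from the data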;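 also: 0% = DMSO wells and 100% = excess unlabeled CBFb competitor control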
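test system = Cerulean-Runt domain fusion protein, energy donor | probe or stimulus = Venus-CBFb binding partner, 100 nM | incubation = two 1 h room-temperature incubations shielded from light | detection = fluorescence energy transfer, 422 nm excitation, 530/480 nm emission | measure = loss of energy transfer signal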
RBBP9 inhibitor – human RBBP9 inhibitors, primary screen, biochemical, fluorescence polarization, FP-Rh probe, HTS. Serine hydrolase RBBP9 (Homo sapiens), O75884. recombinant RBBP9. inhibition, % at 7.94 µM. hit rate 0.2% among 220,000. AID 1515, 2009;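 active = inhibition above the campaign mean of all tested compounds plus 3 SD, cut at about 14% in these data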;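 also: plate controls were DMSO wells with RBBP9 for no effect and wells lacking RBBP9 protein for full effect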
Target sequence (O75884 whole entry, looked up): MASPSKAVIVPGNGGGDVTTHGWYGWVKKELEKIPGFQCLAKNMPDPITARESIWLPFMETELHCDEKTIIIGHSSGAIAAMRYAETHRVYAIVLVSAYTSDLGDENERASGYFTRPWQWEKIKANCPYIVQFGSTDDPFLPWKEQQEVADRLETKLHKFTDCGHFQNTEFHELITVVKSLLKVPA
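Test system – recombinant human RBBP9 · Input – RBBP9 2.5 µM in dispensing solution, pre-mixing · Medium – Tris buffer pH 8.0, NaCl, Pluronic · Schedule – preincubation 30 min plus labeling 45 min at 25 °C · Measured by – fluorescence polarization · Measure – % inhibition · Controls – DMSO and no-protein wells · Replicates – one well per compound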
Hck-Nef inh – inhibitors of Nef-activated human Hck kinase, primary screen, biochemical, Z-Lyte FRET, 384-well, Hck-YEEI | Tyrosine-protein kinase HCK (Homo sapiens), P08631 | Recombinant Hck-YEEI plus Nef, Z-Lyte FRET kinase assay | inhibition, % at 20 µM | hit rate 0.68% among 220,000;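 active = Hck-Nef kinase inhibition above about 50%, limit read from the data; inactive = inhibition below that limit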;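 also: 0% = DMSO with Hck plus Nef and 100% = Hck alone without Nef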
RanGTP-Imp inh – inhibitors of RanGTP-importin-beta interaction, primary screen, biochemical, FRET, CFP-Ran, YFP-importin-beta, homogeneous; Ran GTPase (GTP-bound) - importin-beta complex; cell-free CFP-Ran/YFP-importin-beta FRET ratio; inhibition, % (no concentration beside the values); hit rate 1.1% among 300,000; AID 2216, 2009;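 active = more than half of the replicate wells show a fall in the fluorescence ratio signal beyond about 16%, limit read from the data, passing the limit was not always enough; inconclusive = exactly half of the replicate wells pass the set limit; inactive = fewer than half of replicates pass the limit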;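 also: 0% = DMSO wells and 100% = Ran loaded with GDP instead of GTP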
PfM18AAP inh-2 – PfM18AAP inhibitors, malaria aminopeptidase, confirmation, biochemical, QFRET, recombinant enzyme, triplicate; shares compounds with PfM18AAP inh-1; hit rate 28% among 2,400; inhibition, % at 7.35 µM; H-Glu-NHMec fluorogenic cleavage; AID 2170, 2009;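 active = mean inhibition over replicate wells above the hit cutoff set for the earlier primary screen, cut at about 29% in these data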;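 also: 0% = median of test compound wells and 100% = 2 mM ZnCl2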
CTSL1 confirm – cathepsin L1 inhibitors, retest, confirmation, counter-screen for PFM18AAP inhibitor project, biochemical, QFRET, triplicate; shares compounds with PfM18AAP inh-1; purified cathepsin L1, Z-Leu-Arg-MCA fluorescence; inhibition, % at 5.96 µM; 2,400 tested, under 10 active; AID 2178, 2009;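 active = average inhibition across replicates above the hit cutoff set in the earlier primary screen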;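 also: 0% = median of test compound wells and 100% = Z-Phe-Ala-diazomethylketone 1 µM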
Target sequence (P07711 whole entry, looked up): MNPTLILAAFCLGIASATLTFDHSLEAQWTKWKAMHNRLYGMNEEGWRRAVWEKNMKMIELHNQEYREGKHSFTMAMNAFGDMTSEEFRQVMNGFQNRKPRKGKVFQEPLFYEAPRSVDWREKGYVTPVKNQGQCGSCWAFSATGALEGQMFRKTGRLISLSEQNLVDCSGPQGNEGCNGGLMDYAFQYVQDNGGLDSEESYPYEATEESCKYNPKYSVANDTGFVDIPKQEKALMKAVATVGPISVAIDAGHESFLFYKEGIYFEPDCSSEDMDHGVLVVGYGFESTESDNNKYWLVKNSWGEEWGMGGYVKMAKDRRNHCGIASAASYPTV
An asterisk follows results filed as active; ? = inconclusive; · = no result shown.

SMILES	PfM18AAP inh-1	Runt-SMMHC FRET	Runt-CBFb FRET	RBBP9 inhibitor	Hck-Nef inh	RanGTP-Imp inh	PfM18AAP inh-2	CTSL1 confirm
CCN1/C(=C/C(C)=C/c2sc3ccccc3[n+]2CC)Sc2ccccc21	43.8*	28.2	43.6	-160.6	39.4	-0.2	-35.3	-4.6
O=c1c2c([N+](=O)[O-])cc([N+](=O)[O-])cc2sn1Cc1ccccc1	79.0*	·	·	·	·	0.4	71.7*	1.7
CCn1c(CNC(=O)c2ccccc2OC)nnc1SCC(=O)c1ccc(F)cc1	-11.3	·	·	·	·	-2.9	·	·
COc1cccc(-c2cc(C(=O)Nn3cnnc3)c3ccccc3n2)c1	63.5*	1.1	-0.5	-4.2	3.1	-3.2	62.3*	-1.1
Cc1cccc2sc(NNC(=O)c3ccc(S(=O)(=O)N4CCc5ccccc5C4)cc3)nc12	36.6*	0.4	24.5	-0.2	-9.9	?	-42.4	-1.6
Oc1ccc(-c2cn3ccccc3n2)cc1O	69.7*	·	·	·	·	6.6	58.4*	-1.7
CSc1ccc(/C=N\Nc2nncn2N)cc1	52.5*	·	·	·	·	-1.4	-15.9	-3.7
CCCCC[C@H](O)/C=C/[C@@H]1[C@@H](C/C=C\CCCC(=O)O)[C@@H](O)C[C@H]1O	3.2	-2.2	-0.1	-10.7	-6.5	-3.2	·	·
CC1(C)CC2(CC(c3ccc(F)cc3)c3ccc(O)cc3O2)NC(=S)N1 (stereo unspecified)	12.0	0.3	3.0	-9.1	12.4	4.4	·	·
O=C(COc1cc(Cl)c(Cl)cc1Cl)Nc1ccncc1	-5.0	-6.9	-0.9	4.6	0.8	2.0	·	·
CCNc1nc(NCC)nc(N/N=C/c2ccc(O)c(O)c2)n1	46.8*	15.4	19.7	2.0	-12.2	6.4	33.0*	-0.1
COc1cccc(Cn2cc(N)cn2)c1	-3.5	·	·	14.0	16.0	1.6	·	·
Cc1ccc2nc(N3CC(C)OC(C)C3)nc(-c3ccccc3)c2c1 (stereo unspecified)	12.8	·	·	·	·	?	·	·
Cc1cc(C)nc(SC/C=C/c2ccccc2)n1	34.2*	·	·	·	·	4.8	-16.6	-1.0
Cn1c(-c2cc3ccccc3oc2=O)nc2ccccc21	-1.8	0.6	-0.3	-9.1	-2.7	-1.9	·	·
CCN(CCCNC(=O)C1CCN(S(=O)(=O)c2cnc[nH]2)CC1)c1cccc(C)c1	51.1*	0.7	-1.2	-4.2	3.3	-4.4	-33.5	-0.6
Cc1ccc(/C=C2/Sc3ccccc3N(CC(=O)NCC3CCCO3)C2=O)cc1 (stereo unspecified)	3.2	·	·	·	·	-3.7	·	·
C/C(=N\NS(=O)(=O)c1ccc(Br)cc1)c1ccncc1	53.2*	·	·	·	·	-0.2	13.5	-5.4
COc1cc(Br)cc2cc(C(=O)N3CCOCC3)c(=O)oc12	-0.3	·	·	·	·	4.4	·	·
O=C(CSc1nc2[nH]ncc2c(=O)n1-c1ccccc1)NCc1cccs1	56.9*	-7.6	-1.3	2.3	21.2	0.6	39.2*	-0.4
O=C1CC(c2ccco2)CC(O)=C1C=Nc1cc(Cl)ccc1O (stereo unspecified)	33.2*	-115.2	3.4	0.8	1.6	-1.1	-10.3	0.2
C=CCN1C(=O)C(=O)N(Cc2nc3ccccc3s2)C1=O	-1.4	·	·	·	·	0.1	·	·
NC(=S)NNC(=S)Nc1ccccc1	42.1*	-1.4	20.3	-3.7	18.7	2.7	2.1	-2.2
COC(=O)C1C(=O)C2=C(CC1C)NC(C)=C(C(=O)OCc1ccc(OC)cc1)C2c1ccc(C)o1 (stereo unspecified)	1.5	-3.7	-4.1	-12.4	3.4	-0.5	·	·
CC(=O)c1sc2nsc(SCCN3CCOCC3)c2c1N	59.8*	-24.7	9.2	4.4	-46.1	-23.6	9.7	0.1
SMILES	PfM18AAP inh-1	Runt-SMMHC FRET	Runt-CBFb FRET	RBBP9 inhibitor	Hck-Nef inh	RanGTP-Imp inh	PfM18AAP inh-2	CTSL1 confirm
Cn1c(=O)c2c(SCC(=O)N3CCOCC3)nc(-c3ccccc3F)nc2n(C)c1=O	-3.0	·	·	·	·	-0.5	·	·
CCN(CC)CCN(C(=O)c1ccc2ncsc2c1)c1nc2cc3c(cc2s1)OCO3	46.6*	·	·	·	·	3.8	-4.7	5.9
C/C(=N\NC(=O)CNC(=O)c1ccccc1Br)c1ccco1	2.7	·	·	·	·	1.6	·	·
CCn1c(/C=C/c2cccc([N+](=O)[O-])c2)nc2ccccc2c1=O	-16.8	-4.3	-1.8	0.4	-0.3	-0.1	·	·
CC(=O)Nc1ccccc1NC(=O)C/C(C)=N/NC(=O)c1ccccn1	40.6*	·	·	4.5	17.4	-0.8	-39.3	-5.0
NC(=O)C1(N2CCCCC2)CCN(C(=S)Nc2ccc(S(N)(=O)=O)cc2)CC1	32.8*	33.6	38.2	-9.6	12.2	1.5	11.4	5.2
CCNc1c(NC(=O)COc2ccc(Cl)cc2)c(=O)oc2ccccc12	-0.1	·	·	·	·	0.0	·	·
Cc1cc(SCC(=O)c2ccc(O)c(O)c2)nc2ccccc12	46.3*	1.9	-0.7	-6.7	24.7	3.5	21.2	2.9
Oc1cccc(C=Nc2cccc3ccccc23)c1O	49.9*	·	·	·	·	9.9	31.8*	-2.4
CCC(C)NC(=O)c1cc2c(=O)n3cccc(C)c3nc2s1 (stereo unspecified)	-1.4	·	·	·	·	1.8	·	·
O=C(O)CCC(=O)N1CCN(c2nc(-c3ccccc3)c3ccccc3n2)CC1	-0.2	·	·	·	·	11.8	·	·
COc1ccc(N2CC(C(=O)Nc3ccncc3)CC2=O)cc1 (stereo unspecified)	-3.4	·	·	·	·	?	·	·
COc1cccc2cc(-c3csc(CCn4nc(C)cc4C)n3)c(=O)oc12	4.9	-3.1	-2.7	-5.8	1.6	2.0	·	·
O=C(CC(=O)Nc1cc(Cl)ccc1Cl)Nc1cc(Cl)ccc1Cl	2.7	·	·	·	·	3.0	·	·
N#C/C(=C\c1ccc(O)c(O)c1)S(=O)(=O)c1ccccc1	50.7*	-16.7	3.2	-0.5	-4.1	?	24.1	5.3
O=C(CNc1ccc(Oc2ccccc2)cc1)N1CCOCC1	42.1*	-7.0	-0.5	-12.4	0.1	-8.7	-37.4	-2.5
Cc1cc(C)c(NC(=O)Cn2nnc(C(=O)NCc3ccc4c(c3)OCO4)c2N)c(C)c1	-5.0	·	·	·	·	0.7	·	·
